Measured values published in article PMC4618315 (Nature, 2015).
Substitutions are numbered along the chain they refer to.

Key:
Type in all cases: binding
[1] = biological target: T1, rGLUT5 Q166E (Rattus norvegicus, UniProt P43427, A285T/N50Y/Q166E/T452S); test: Tryptophan fluorescence quenching of purified rat GLUT5 Q166E mutant; conditions: rGLUT5 Q166E relative to WT; 40 mM sugar
T1 sequence (P43427 with tags, fused parts or gaps N50Y/Q166E/A285T/T452S): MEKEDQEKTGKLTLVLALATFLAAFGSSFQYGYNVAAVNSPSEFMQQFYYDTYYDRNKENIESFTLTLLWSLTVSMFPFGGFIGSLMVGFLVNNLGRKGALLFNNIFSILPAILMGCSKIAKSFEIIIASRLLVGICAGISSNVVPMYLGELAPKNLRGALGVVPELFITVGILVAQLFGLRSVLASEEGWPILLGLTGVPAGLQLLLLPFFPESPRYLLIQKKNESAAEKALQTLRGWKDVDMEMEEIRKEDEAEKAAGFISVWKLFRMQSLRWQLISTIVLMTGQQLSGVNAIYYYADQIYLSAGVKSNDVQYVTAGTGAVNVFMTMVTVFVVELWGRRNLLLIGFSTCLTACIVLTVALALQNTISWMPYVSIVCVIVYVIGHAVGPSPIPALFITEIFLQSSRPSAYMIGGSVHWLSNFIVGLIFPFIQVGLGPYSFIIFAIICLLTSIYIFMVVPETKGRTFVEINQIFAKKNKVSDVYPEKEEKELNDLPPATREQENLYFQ
Outline: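 Deglycosylated N50Y rat background carried the Q166E mutation, made by PCR mutagenesis and purified as WT (Ni-NTA, SEC in DDM). Protein was used at 0.06 mg/ml in 20 mM Tris pH 7.5, 150 mM NaCl, 0.03% DDM, with or without 5 mM HgCl2 pre-incubation. Single 40 mM D-fructose or D-glucose additions, or increasing D-glucose, were incubated 2 min at room temperature. Readout: excitation 295 nm, 338 nm emission peak; triplicate.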

[2] = biological target: T2, bovine GLUT5 (Bos taurus, UniProt P58353, N51A)
T2 sequence (P58353 with tags, fused parts or gaps N51A): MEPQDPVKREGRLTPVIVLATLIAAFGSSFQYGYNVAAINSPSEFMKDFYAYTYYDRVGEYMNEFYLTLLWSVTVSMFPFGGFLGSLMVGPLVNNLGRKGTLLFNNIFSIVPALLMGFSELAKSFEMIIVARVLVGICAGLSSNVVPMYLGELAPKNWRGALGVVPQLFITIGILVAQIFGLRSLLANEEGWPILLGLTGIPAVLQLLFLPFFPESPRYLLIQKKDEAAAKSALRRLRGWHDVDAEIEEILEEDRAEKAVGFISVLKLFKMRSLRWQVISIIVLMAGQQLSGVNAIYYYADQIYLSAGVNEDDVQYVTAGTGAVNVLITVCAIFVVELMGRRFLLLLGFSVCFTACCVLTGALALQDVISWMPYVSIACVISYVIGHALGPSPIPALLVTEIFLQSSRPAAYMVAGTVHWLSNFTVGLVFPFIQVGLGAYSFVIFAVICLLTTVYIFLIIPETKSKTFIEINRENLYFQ
Outline: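 Bovine construct (residues 1–473 of 501, N51A deglycosylation) was expressed in S. cerevisiae, solubilised in 1% DDM and bound to Ni-NTA. It was TEV-cleaved and run on SEC in 10 mM Tris-HCl pH 7.5, 150 mM NaCl, 0.09% UDMβ. D-fructose was added sequentially, with 2 min room-temperature incubation after each addition. Trp fluorescence: excitation 295 nm, emission 338 nm.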

[3] = biological target: T3, rGLUT5 (rat GLUT5 deglycosylation mutant N50Y, "WT") (Rattus norvegicus, UniProt P43427, A285T/N50Y/T452S); test: Tryptophan fluorescence quenching of purified rat GLUT5 WT
T3 sequence (P43427 with tags, fused parts or gaps N50Y/A285T/T452S): T1 sequence (P43427 with tags, fused parts or gaps N50Y/Q166E/A285T/T452S) with E166Q

[4] = biological target: T4, rGLUT5 with a single tryptophan residue (W419) (Rattus norvegicus, UniProt P43427, N50Y/W191F/W239F/W265F/W275F/W338F/W370F/W70F); test: Tryptophan fluorescence quenching of rat GLUT5 single tryptophan; conditions: 40 mM sugar
T4 sequence (P43427 with tags, fused parts or gaps N50Y/W70F/W191F/W239F/W265F/W275F/A285T/W338F/W370F/T452S): T1 sequence (P43427 with tags, fused parts or gaps N50Y/Q166E/A285T/T452S) with W70F, E166Q, W191F, W239F, W265F, W275F, W338F, W370F
Outline: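 Single-Trp rat protein (N50Y plus W70F, W191F, W239F, W265F, W275F, W338F, W370F) was used at 0.06 mg/ml in 20 mM Tris pH 7.5, 150 mM NaCl, 0.03% DDM, with or without 5 mM HgCl2. Sugars were each added at 40 mM final; D-fructose was also added sequentially up to 40 mM. After 2 min at room temperature: excitation 295 nm, emission 338 nm. Kd by non-linear regression; triplicate.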

Compound | sugar binding (in words) [1] | Kd [2] [mM] | Kd ([3]; Kd, purified rGLUT5 WT (N50Y) in DDM, excitation 295 nm, emission 338 nm, n = 3) [mM] | quenching of tryptophan fluorescence (in words) ([3]; addition of sugar (40 mM) to rGLUT5) | tryptophan quenching (in words) [4]
O=C(CO)[C@@H](O)[C@H](O)[C@H](O)CO [D-fructose] | clearly weakens | 5.5 ± 0.6 | 6 to 9 | strong quenching | –
O=C[C@H](O)[C@@H](O)[C@@H](O)[C@H](O)CO [D-galactose] | – | – | – | – | No tryptophan quenching
OC[C@H]1OC(O)[C@H](O)[C@@H](O)[C@@H]1O (stereo partly drawn) [D-glucose] | robust binding | – | – | – | No tryptophan quenching
O=C(CO)[C@H](O)[C@@H](O)[C@@H](O)CO [L-fructose, reference compound] | – | – | – | – | No tryptophan quenching
